In series [1] the test system is RAW264.7. Briefly: Inhibition of LPS/IFN-gamma-induced PGE2 production in mouse RAW264.7 cells after 17 to 20 hrs by enzyme immunoassay. It is filed as functional, cell-based. A digest of the protocol:
(§1)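 Cells (5 × 10⁵/well) attached 24 h, then stimulated with recombinant IFN-γ 100 U/mL and LPS 2 µg/mL with or without compound (DMSO vehicle, 0.1% final), 17–20 h at 37 °C, 5% CO₂. U937 were first differentiated with 200 nM PMA for 24 h, then serum-free overnight. Supernatant PGE₂ quantified against standard curves; dose-response 0.78–50 µM, means ± SD of three samples.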

Series [2] relates to U-937. Briefly: Inhibition of LPS/IFN-gamma-induced PGE2 production in PMA-treated human U937 cells at 25 uM after 17 to 20 hrs by enzyme immunoassay relative to control. It is filed as functional. The method in brief:
as §1

Series [3] has as its system RAW264.7. Briefly: Inhibition of LPS/IFN-gamma-induced PGE2 production in mouse RAW264.7 cells at 25 uM after 17 to 20 hrs by enzyme immunoassay relative to control. It is filed as functional. The method in brief: as §1
Series [4] deals with U-937. Briefly: Inhibition of LPS/IFN-gamma-induced PGE2 production in PMA-treated human U937 cells after 17 to 20 hrs by enzyme immunoassay. It is filed as functional, cell-based. A digest of the protocol:
as §1

Series [5] relates to RAW264.7. Briefly: Inhibition of LPS/IFN-gamma-induced nitric oxide production in mouse RAW264.7 cells at 25 uM relative to control. It is filed as functional.
In series [6] the target is T1, Prostaglandin G/H synthase 1 (Ovis aries) (UniProt P05979).
T1 sequence (whole entry): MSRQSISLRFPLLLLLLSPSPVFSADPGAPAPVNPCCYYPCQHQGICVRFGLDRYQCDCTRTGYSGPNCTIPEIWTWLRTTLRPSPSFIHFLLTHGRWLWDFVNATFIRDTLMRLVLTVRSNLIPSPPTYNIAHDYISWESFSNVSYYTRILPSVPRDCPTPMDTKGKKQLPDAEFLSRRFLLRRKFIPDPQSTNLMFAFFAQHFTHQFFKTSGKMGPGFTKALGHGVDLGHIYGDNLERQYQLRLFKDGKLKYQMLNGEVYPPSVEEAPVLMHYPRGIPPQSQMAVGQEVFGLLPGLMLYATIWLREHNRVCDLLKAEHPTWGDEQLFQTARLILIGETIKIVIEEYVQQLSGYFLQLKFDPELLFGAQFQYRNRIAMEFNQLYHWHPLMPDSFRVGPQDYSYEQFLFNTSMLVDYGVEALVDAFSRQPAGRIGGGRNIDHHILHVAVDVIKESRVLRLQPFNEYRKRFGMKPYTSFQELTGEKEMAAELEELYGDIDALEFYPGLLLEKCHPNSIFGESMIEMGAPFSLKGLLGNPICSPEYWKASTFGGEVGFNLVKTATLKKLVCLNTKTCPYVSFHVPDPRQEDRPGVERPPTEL
The series can be described thus: Inhibition of ovine COX1 at 25 uM by ELISA relative to control. The method in brief:
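COX-1 (ovine) inhibition measured with a commercial ovine/human COX inhibitor screening ELISA kit per manufacturer's protocol; prostaglandin concentrations read on a microplate reader and calculated from standard curves.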
In general terms: ELISA stands for enzyme-linked immunosorbent assay.

Series [7] in a line: Inhibition of COX in CD1 mouse epidermal microsomes using [14C]arachidonic acid as substrate assessed as PGE2, PGF2alpha, and PGD2 formation by TLC/liquid scintillation spectrometry method. More on the design: species or system Skin epidermis.
Series [8] is described as follows: Inhibition of COX in CD1 mouse epidermal cytosolic fractions using [14C]arachidonic acid as substrate assessed as PGE2, PGF2alpha, and PGD2 formation by TLC/liquid scintillation spectrometry method.
Series [9] can be described thus: Cytotoxicity against PMA-treated human U937 cells assessed as cell viability at 25 uM by MTT assay relative to control. It is filed as cell-based, U-937. To be noted: read-out: Activity. A digest of the protocol:
(§2)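 After 17–20 h stimulation with 100 U/mL IFN-γ plus 2 µg/mL LPS (±compound, DMSO final 0.1%) at 37 °C, 5% CO₂, supernatant removed; MTT (5 mg/mL stock, 20 µL) added, 4 h at 37 °C; formazan dissolved in DMSO, absorbance at 570 nm. U937 were PMA-differentiated (200 nM, 24 h), then serum-free overnight; RAW264.7 grown in DMEM/10% FBS.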
In general terms: Tetrazolium dyes change colour on reduction, which living cells bring about.

The nature of series [10]: Cytotoxicity against mouse RAW264.7 cells assessed as cell viability at 25 uM by MTT assay relative to control. To be noted: read-out: Activity. It is filed as cell-based. The method in brief:
as §2

The subject of series [11] is RAW264.7. The series can be described thus: Inhibition of LPS/IFN-gamma-induced PGE2 production in mouse RAW264.7 cells at 5 uM after 17 to 20 hrs by enzyme immunoassay relative to control. To be noted: RAW264.7, read-out: INH.
The nature of series [12]: Cytotoxicity against mouse RAW264.7 cells assessed as cell viability at 5 uM by MTT assay relative to control.
Series [13] relates to U-937. Briefly: Inhibition of LPS/IFN-gamma-induced PGE2 production in PMA-treated human U937 cells at 5 uM after 17 to 20 hrs by enzyme immunoassay relative to control. As to conditions: U-937, read-out: INH.
Series [14] in a line: Cytotoxicity against PMA-treated human U937 cells assessed as cell viability at 5 uM by MTT assay relative to control.

Among the data in ChEMBL document CHEMBL3792362 (Bioorg Med Chem Lett, 2016) are IC50, inhibition and viability values, retold here.

The source made the active and inactive calls. No cut-off for these calls is given here.

On to `COc1cc(/C=C/C(=O)CC(=O)/C=C/c2ccc(O)c(OC)c2)ccc1O` [CURCUMIN], for which the IC50 in [1] turned out to be 16 µM; in series [4] it was 1.88 µM; in [7], 52 µM; in series [8], 5 µM. The figures for the inhibition at 25 µM in series [2], in [3] and in series [5] were 94%, 78% and 85%, respectively. Also, the inhibition entry in series [6] was “inactive”. Also, the viability at 25 µM in series [9] amounted to 95%; in [10], 90%.

`CCN(CC)c1ccc(/C=C2\CCC/C(=C\c3ccc(-c4ccc(F)cc4)cc3)C2=O)cc1`: the inhibition at 25 µM turned out to be 72% in [2] and 65% in series [3]. In addition, the inhibition result in [5] was “inactive”. Further, the viability at 25 µM in series [9] amounted to 100%; in series [10], 94%.

`COc1cccc(/C=C2\CCC/C(=C\c3ccc(C)cc3)C2=O)c1OC`: the IC50 in series [1] is 12 µM; in series [4], 3.44 µM. The inhibition at 25 µM in series [2] worked out at 83%; in series [3] it was 83%; in series [5], 95%. The inhibition entry in series [4] is “Dose-dependent effect”. For the same compound, the inhibition result in series [6] is “inactive”. For the same compound, the viability at 25 µM in series [9] and in series [10] was 100% throughout.

Regarding `COc1ccc(/C=C2\CCC/C(=C\c3ccc(O)c(OC)c3)C2=O)cc1`, the IC50 in [1] came to 0.78 µM; in [4], 0.95 µM. Further, the inhibition at 25 µM in [2] was 86%; in series [3], 96%; in series [5], 100%. Moreover, in series [6], the inhibition entry is “inactive”. Moreover, the viability at 25 µM in series [9] was 100%; in [10], less than 50%.

For `Cc1ccc(/C=C2\CCC/C(=C\c3cccc4ccccc34)C2=O)cc1`, the inhibition at 25 µM came out at 66% in series [2] and 74% in series [3]. For the same compound, the inhibition entry in series [5] was “inactive”. In addition, the results for the viability at 25 µM in [9] and in series [10] were 94% and 100%, respectively.

`COc1cc(/C=C2\CCC/C(=C\c3ccc(C)cc3)C2=O)ccc1O`: the values for the inhibition at 25 µM in series [2], in series [3] and in [5] were 85%, 95% and 100%, respectively. The viability at 25 µM in series [9] is 100%; in series [10], less than 50%.

Regarding `COc1cc(/C=C2\CCC/C(=C\c3ccc(O)cc3)C2=O)ccc1O`, the IC50 in series [1] stood at 1.9 µM; in series [4] it was 0.92 µM. In addition, the results for the inhibition at 25 µM in series [2], in series [3] and in series [5] were 88%, 96% and 100%, respectively. Further, in series [6], the inhibition entry is “inactive”. Also, the figures for the viability at 25 µM in series [9] and in series [10] were 100% and less than 50%, respectively.

As for `COc1cccc(/C=C2\CCC/C(=C\c3ccc(Cl)c(Cl)c3)C2=O)c1OC`, the inhibition at 25 µM was found to be 58% in series [2], 73% in series [3] and 90% in [5]. Also, the viability at 25 µM worked out at 100% in [9] and 77% in [10].

Consider `COc1cc(/C=C2\CCC/C(=C\c3ccc(Br)cc3)C2=O)ccc1O`, for which the results for the inhibition at 25 µM in [2], in [3] and in series [5] were 87%, 96% and 100%, respectively. Further, the viability at 25 µM in series [9] was 100%; in [10], less than 50%.

Consider `Cc1ccc(/C=C2\CCC/C(=C\c3ccc(C)o3)C2=O)cc1`, for which the IC50 amounted to 4.86 µM in series [1] and 1.65 µM in [4]. The inhibition at 25 µM in series [2] stood at 84%; in series [3] it was 92%; in series [5], 99%. Further, the inhibition entry in [4] was “Dose-dependent effect”. Further, the inhibition result in [6] is “inactive”. Besides, the viability at 25 µM in series [9] amounted to 98%; in [10], 83%.

As to `COC(=O)[C@@H](N)CCCNC(=N)N[N+](=O)[O-]` [L-NAME], the inhibition at 25 µM in [5] was 53%.

On to `O=C1/C(=C/c2ccc(Br)cc2)CCC/C1=C\c1ccc(-c2ccc(F)cc2)cc1`, for which the values for the inhibition at 25 µM in [2] and in series [3] were 66% and 53%, respectively. In addition, the inhibition entry in [5] was “inactive”. Besides, the results for the viability at 25 µM in series [9] and in [10] were 98% and 92%, respectively.

For `CS(=O)(=O)Nc1ccc([N+](=O)[O-])cc1Oc1ccccc1` [NIMESULIDE], the IC50 in series [1] and in series [4] was less than 0.078 µM in each case. The inhibition at 5 µM in [11] amounted to 66%; in series [13] it was 89%. For the same compound, the viability at 5 µM in series [12] and in series [14] was 100% in each case.

`CCN(CC)c1ccc(/C=C2\CCC/C(=C\c3ccc(O)c(OC)c3)C2=O)cc1`: the inhibition at 25 µM turned out to be 85% in [2], 95% in [3] and 100% in series [5]. Besides, the figures for the viability at 25 µM in series [9] and in series [10] were 100% and less than 50%, respectively.

Turning to `O=C1/C(=C/c2ccc(-c3ccc(F)cc3)cc2)CCC/C1=C\c1ccc(Cl)c(Cl)c1`, the results for the inhibition at 25 µM in [2] and in series [3] were 76% and 59%, respectively. For the same compound, the inhibition entry in series [5] was “inactive”. Besides, the figures for the viability at 25 µM in series [9] and in series [10] were 94% and 100%, respectively.

Take `COc1cccc(/C=C2\CCC/C(=C\c3ccc(-c4ccc(F)cc4)cc3)C2=O)c1OC`: the inhibition at 25 µM in series [2] turned out to be 68%; in series [3], 51%. Moreover, in [5], the inhibition result was “inactive”. Besides, the results for the viability at 25 µM in [9] and in [10] were 98% and 90%, respectively.

For the compound `Cc1ccc(/C=C2\CCC/C(=C\c3ccc(Cl)c(Cl)c3)C2=O)cc1`, the inhibition at 25 µM stood at 68% in series [2], 64% in [3] and 71% in series [5]. In addition, the viability at 25 µM in series [9] turned out to be 100%; in series [10], 95%.

The term IC50 denotes the concentration needed to halve the response being measured.
